ChEMBL document CHEMBL1124358, “Synthesis and pharmacological evaluation of CNS activities of [1,2,3]triazolo[4,5-b][1,5]-, imidazolo[4,5-b][1,5]-, and pyrido[2,3-b][1,5]benzodiazepines. 10-Piperazinyl-4H-1,2,3-triazolo[4,5-b][1,5]benzodiazepines with neuroleptic activity” (J Med Chem, 1989)

How the values were obtained:
[1] = system: Mus musculus; experiment: Effective dose required to evoke catalepsy in mouse when administered perorally; format: functional
In short: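 CFW mice (21–23 g), groups of three, oral dosing in water or 0.5% carboxymethylcellulose. Scored at 0.25, 2.5 and 5.0 h for holding one hind limb on a 2 cm rubber bung and staying on a vertical grid. EDmin is the dose below which no catalepsy occurred at any time.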

[2] = system: Mus musculus; experiment: Effective dose required to produce hypothermia in mouse when administered peroral; format: functional
In short: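 Rectal temperature recorded in groups of three CFW mice (21–23 g) at 0.25, 2.5 and 5.0 h after oral compound (water or 0.5% carboxymethylcellulose). Changes in group mean temperature from the initial mean were summed over the three times. Hypothermia was taken as a summed mean fall >4 °C.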

[3] = system: Rattus norvegicus; experiment: Effective dose against muscular in coordination in rats determined by rotarod test when administered peroral; format: functional
In short: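 Male Olac Wistar rats (140–150 g), fed and watered ad libitum, groups of five; compound in distilled water or 0.5% carboxymethylcellulose given orally. Tested at 1 and 2 h on horizontal rod rotating at 2 rpm (32 mm diameter), time on rod recorded up to 30 s.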

[4] = species on record: Rattus norvegicus; experiment: Inhibition of conditioned avoidance response in rats, peroral dose; format: functional
[5] = target: T1, D(2) dopamine receptor (Bos taurus, UniProt P20288); experiment: Inhibitory activity against dopamine receptor D2 in calf caudate tissue using [3H]spiperone
[6] = target: Muscarinic acetylcholine receptor; experiment: Inhibitory activity against muscarinic cholinergic receptors in male olac rat brain, using [3H]QNB as the radioligand
[7] = system: Rattus norvegicus; experiment: Effective dose against muscular incoordination in rats determined by rotarod test when administered peroral; format: functional
In short: (§1)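 Male Olac Wistar rats (140–150 g), fed and watered ad libitum, in groups of five, dosed orally (water solution or 0.5% carboxymethylcellulose suspension). Tested at 1 and 2 h on a horizontal rod rotating at 2 rpm, 32 mm diameter, with a 30 s cutoff.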

[8] = target: T1, D(2) dopamine receptor; experiment: Inhibitory activity against Dopamine receptor D2 in calf caudate tissue, using [3H]spiperone as the radioligand
[9] = target: Muscarinic acetylcholine receptor; experiment: Inhibitory activity against Muscarinic acetylcholine receptor in male olac rat brain, using [3H]-QNB as the radioligand
[10] = system: Rattus norvegicus; experiment: Effective dose against muscular incoordination in rats determined by rotarod test when administered perorally; format: functional; in short: as §1
[11] = target: T1, D(2) dopamine receptor; experiment: Inhibitory activity Dopamine receptor D2 in calf caudate tissue, using [3H]spiperone as the radioligand

T1 sequence (P20288 whole entry): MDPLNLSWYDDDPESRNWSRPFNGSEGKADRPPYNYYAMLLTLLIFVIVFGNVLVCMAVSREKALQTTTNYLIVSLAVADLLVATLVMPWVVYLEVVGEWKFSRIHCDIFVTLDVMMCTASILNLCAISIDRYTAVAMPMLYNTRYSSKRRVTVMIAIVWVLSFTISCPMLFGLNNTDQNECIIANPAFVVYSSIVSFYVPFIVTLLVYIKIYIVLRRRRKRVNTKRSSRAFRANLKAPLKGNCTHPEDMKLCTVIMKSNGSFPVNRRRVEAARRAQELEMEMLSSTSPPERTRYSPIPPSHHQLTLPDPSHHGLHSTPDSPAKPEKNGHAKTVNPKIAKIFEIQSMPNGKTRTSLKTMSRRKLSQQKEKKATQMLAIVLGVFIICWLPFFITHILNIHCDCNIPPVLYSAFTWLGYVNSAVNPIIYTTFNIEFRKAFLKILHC

## CN1CCN(C2=Nc3cc(Cl)ccc3Nc3ccccc32)CC1 [CLOZAPINE]
[1]
  EDmin: 100 mg/kg
[2]
  EDmin: 50 mg/kg
[3]
  EDmin: 40 mg/kg
[4]
  EDmin: 30 mg/kg

## CCn1nc2c(n1)C(N1CCN(C)CC1)=Nc1cc(F)ccc1N2
[5]
  IC50: 180 nM
[1]
  EDmin: 12.5 mg/kg
[2]
  EDmin: 12.5 mg/kg
[6]
  IC50: > 1000 nM
[7]
  EDmin: 10 mg/kg
[4]
  EDmin: 5 mg/kg

## CN1CCN(C2=Nc3cc(F)ccc3Nc3c2ncn3C)CC1
[5]
  IC50: > 100000 nM
[1]
  EDmin: >400 mg/kg
[2]
  EDmin: >400 mg/kg
[6]
  IC50: 122000 nM
[7]
  EDmin: >50 mg/kg
[4]
  EDmin: >50 mg/kg

## CN1CCN(C2=Nc3ccccc3Nc3c2nnn3C)CC1
[8]
  IC50: > 10000 nM
[4]
  EDmin: >50 mg/kg

## CN1CCN(C2=Nc3cc(C(F)(F)F)ccc3Nc3nn(C)nc32)CC1
[8]
  IC50: 1100 nM
[1]
  EDmin: 50 mg/kg
[2]
  EDmin: 50 mg/kg
[9]
  IC50: > 1000 nM
[7]
  EDmin: 25 mg/kg
[4]
  EDmin: >25 mg/kg

## CN1CCN(C2=Nc3cc(F)ccc3Nc3ncn(C)c32)CC1
[5]
  IC50: > 10000 nM
[1]
  EDmin: 100 mg/kg
[2]
  EDmin: 25 mg/kg
[6]
  IC50: > 1000 nM
[7]
  EDmin: 40 mg/kg
[4]
  EDmin: >20 mg/kg

## CN1CCN(C2=Nc3cc(F)ccc3Nc3nn(C)nc32)CC1
[8]
  IC50: 840 nM
[1]
  EDmin: 25 mg/kg
[2]
  EDmin: 12.5 mg/kg
[9]
  IC50: > 1000 nM
[10]
  EDmin: 20 mg/kg
[4]
  EDmin: 5 mg/kg

## CN1CCN(C2=Nc3cc(Cl)c(Cl)cc3Nc3ncccc32)CC1
[8]
  IC50: 9200 nM
[1]
  EDmin: 50 mg/kg
[2]
  EDmin: 100 mg/kg

## CN1CCN(C2=Nc3ccccc3Nc3ncccc32)CC1
[8]
  IC50: > 10000 nM
[2]
  EDmin: 100 mg/kg

## CN1CCN(C2=Nc3cc(F)ccc3Nc3c2ncn3C2CCCCC2)CC1
[5]
  IC50: > 10000 nM
[1]
  EDmin: >400 mg/kg
[2]
  EDmin: 200 mg/kg
[6]
  IC50: > 100000 nM
[7]
  EDmin: >50 mg/kg
[4]
  EDmin: >50 mg/kg

## Cc1nc2c(n1C)C(N1CCN(C)CC1)=Nc1cc(F)ccc1N2
[5]
  IC50: > 10000 nM
[1]
  EDmin: >200 mg/kg
[2]
  EDmin: 50 mg/kg
[6]
  IC50: > 1000 nM
[7]
  EDmin: >50 mg/kg
[4]
  EDmin: >50 mg/kg

## CCn1nc2c(n1)C(N1CCN(C)CC1)=Nc1cc(Cl)ccc1N2
[5]
  IC50: 67 nM
[1]
  EDmin: 12.5 mg/kg
[2]
  EDmin: 12.5 mg/kg
[6]
  IC50: 2400 nM
[7]
  EDmin: >5 mg/kg
[4]
  EDmin: 5 mg/kg

## Cc1cc2c(s1)Nc1ccc(F)cc1N=C2N1CCN(C)CC1 [FLUMEZAPINE]
[1]
  EDmin: 6.25 mg/kg
[2]
  EDmin: 1.6 mg/kg
[6]
  IC50: 80 nM
[7]
  EDmin: 10 mg/kg
[4]
  EDmin: 5 mg/kg

## CN1CCN(C2=Nc3cc(Br)ccc3Nc3nn(C)nc32)CC1
[11]
  IC50: 300 nM
[1]
  EDmin: 12.5 mg/kg
[2]
  EDmin: 12.5 mg/kg
[9]
  IC50: 4000 nM
[7]
  EDmin: 5 mg/kg
[4]
  EDmin: 5 mg/kg

## CN1CCN(C2=Nc3cc(Cl)ccc3Nc3nn(C)nc32)CC1
[8]
  IC50: 210 nM
[1]
  EDmin: 12.5 mg/kg
[2]
  EDmin: 6 mg/kg
[9]
  IC50: 2600 nM
[7]
  EDmin: >10 mg/kg
[4]
  EDmin: 4 mg/kg

## CCn1cnc2c1Nc1ccc(F)cc1N=C2N1CCN(C)CC1
[5]
  IC50: > 10000 nM
[1]
  EDmin: >200 mg/kg
[2]
  EDmin: >200 mg/kg
[6]
  IC50: 61000 nM
[7]
  EDmin: >50 mg/kg
[4]
  EDmin: >50 mg/kg

## CN1CCN(C2=Nc3ccccc3Nc3nn(C)nc32)CC1
[5]
  IC50: 1420 nM
[1]
  EDmin: 25 mg/kg
[2]
  EDmin: 25 mg/kg
[6]
  IC50: > 1000 nM
[10]
  EDmin: >50 mg/kg
[4]
  EDmin: 5 mg/kg

## CN1CCN(C2=Nc3cc(Cl)c(Cl)cc3Nc3nn(C)nc32)CC1
[8]
  IC50: 2300 nM
[1]
  EDmin: 100 mg/kg
[2]
  EDmin: 50 mg/kg
[9]
  IC50: > 1000 nM
[7]
  EDmin: >50 mg/kg
[4]
  EDmin: >20 mg/kg
